Rows were chosen to be rich in hits. Some 1.7% of all compounds tested hit in one or more screens of this group.
FN deposit inh: inhibitors of fibronectin matrix deposition, primary screen, AH1F cells, Alexa488-fibronectin fluorescence, plate reader; inhibition, % at 12.6 µM; AID 743247, 2014; hit rate 0.086% among 350,000; AH1F fibroblasts, overnight;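 active means mean inhibition across replicates of 30% or more, regardless of how many single replicates reach that level; inconclusive means mean under 30% yet at least half of replicates reach 30%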
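Material – AH1F fibroblast monolayer, labelled fibronectin deposition · Reagent – labelled fibronectin 24 nM · Timing – 1 h adhesion, overnight exposure · Measured by – fluorescence at 485 nm excitation, 525 nm emission · Read-out – inhibition of fibronectin deposition signal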
SKKanGAS inh: S. pyogenes SKKanGAS growth inhibitors in kanamycin, primary screen, streptokinase expression inhibitor project, SKKanGAS strain, BacTiter-Glo luminescence. inhibition, % at 7.5 µM. hit rate 1.3% among 300,000. 6 h;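 active means mean replicate score, as percent of positive control median, at least 50; inconclusive means mean below 50 but one replicate at or above 50; inactive means mean and every replicate below 50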;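 further: strain carries kanamycin resistance gene driven by streptokinase promoter and grows in 40 µg/ml kanamycin; loss of luminescence reflects streptokinase promoter inhibition or plain growth inhibition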
CSC inhib: cancer stem cell viability inhibitors, primary screen, luminescence | hit rate 1.1% among 300,000 | inhibition, % at 7.5 µM | cancer stem cell-like cells viability; in the data active means inhibition above about 75%; inconclusive means no clear call, values can overlap the other calls; tested in HMLE shEcad cells
PfHsp90 set2: growth inhibition of PfHsp90-expressing yeast, primary screen, antimalarial PfHsp90 inhibitor project, S. cerevisiae, BacTiter-Glo luminescence, single point, set 2; AID 504621, 2011; inhibition, % at 9.4 µM; BacTiter-Glo ATP, 48 h; yeast lacking PDR1 and PDR3 efflux regulators; hit rate 0.32% among 310,000;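 active means every replicate shows inhibition above about 80%, whatever the replicate mean, limit read from the data; inconclusive means mean inhibition reaches the set limit but some replicate falls short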
Rtt109 Vps75: inhibitors of C. albicans Rtt109/Vps75 HAT, primary screen, biochemical, ThioGlo CoA-SH fluorescence, plate reader. hit rate 0.16% among 330,000. Histone acetyltransferase RTT109 (Candida albicans (strain SC5314 / ATCC MYA-2876)), …. purified Rtt109/Vps75, 4 h. inhibition, % at 34.9 µM;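 active means inhibition of at least 50% in every replicate; inconclusive means best replicate reaches 50% inhibition but some replicates fall short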
Target sequence (Q5AAJ8 whole entry, looked up): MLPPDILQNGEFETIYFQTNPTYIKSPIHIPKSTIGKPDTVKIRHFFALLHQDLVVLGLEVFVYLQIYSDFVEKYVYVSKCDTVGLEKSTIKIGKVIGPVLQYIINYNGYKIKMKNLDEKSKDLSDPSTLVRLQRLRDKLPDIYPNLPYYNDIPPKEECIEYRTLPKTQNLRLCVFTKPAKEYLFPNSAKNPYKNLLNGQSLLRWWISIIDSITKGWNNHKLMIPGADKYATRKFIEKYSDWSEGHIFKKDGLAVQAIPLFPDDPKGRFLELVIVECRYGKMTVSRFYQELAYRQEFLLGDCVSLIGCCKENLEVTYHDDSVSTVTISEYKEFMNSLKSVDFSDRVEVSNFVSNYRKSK
PglD inh: C. jejuni PglD acetyltransferase inhibitors, primary screen, biochemical, DTNB colorimetric, single point; hit rate 0.098% among 360,000; inhibition, % at 12.5 µM; UDP-N-acetylbacillosamine N-acetyltransferase PglD (Campylobacter jejuni); purified PglD enzyme, DTNB colorimetric CoA detection; in the data active means inhibition above about 16%, passing the limit was not always enough; inconclusive means no clear call, values can overlap the other calls
Numbers stand for hits; i = inactive; ? = inconclusive; nt = not tested or not shown.

SMILES | FN deposit inh | SKKanGAS inh | CSC inhib | PfHsp90 set2 | Rtt109 Vps75 | PglD inh
O=C(C[C@H]1CC[C@@H](NC(=O)Nc2cc(F)ccc2F)[C@H](CO)O1)NCc1ccc2c(c1)OCO2 | i | nt | nt | nt | nt | i
Cc1ccc(C(=O)N/N=C\c2ccc(OC(=O)c3cccc(F)c3)cc2)cn1 | i | i | i | i | i | i
COc1ccccc1C#Cc1cnc2c(c1)C(=O)N([C@H](C)CO)C[C@H](C)[C@@H](CN(C)C(=O)c1ccc3c(c1)OCO3)O2 | i | nt | nt | nt | nt | i
COc1cccc(-c2ccc3n(c2=O)C[C@H]2[C@H](CO)[C@@H](C(=O)N4CCOCC4)N[C@@H]32)c1 | nt | nt | nt | nt | nt | i
CC(=O)c1ccc(OCCCC(=O)Nc2cccc(S(=O)(=O)N3CCOCC3)c2)cc1 | i | nt | i | i | i | i
S=c1[nH]nc(Cc2cccs2)n1-c1ccccc1 | nt | i | i | i | i | i
O=C(Nc1nc(N2C(=O)c3ccccc3C2=O)n(-c2ccccc2)n1)c1ccc(Cl)cc1 | i | 56 | i | i | i | i
O=C1CCC2c3ccc4ccccc4c3CCN12 (centres undefined) | 30 | i | i | nt | i | i
O=C(N/N=C/c1ccco1)c1cc(-c2ccccc2)nc2ccccc12 | i | i | i | i | i | i
Oc1ccc(C2=NN(c3ccccc3)C(c3ccc(F)cc3)C2)cc1 (centres undefined) | i | 81.0 | ? | 119.7 | i | i
C/C(=N\NC(=S)NCCc1ccccc1)c1ccc(Cl)cc1Cl | i | 91 | i | i | i | i
COc1cccc(NC(=O)N[C@H]2C=C[C@H](CC(=O)N3CCN(C)CC3)O[C@@H]2CO)c1 | nt | nt | nt | nt | nt | i
C[C@@H]1CN([C@@H](C)CO)S(=O)(=O)c2ccc(/C=C/c3ccccc3)cc2O[C@H]1CN(C)C(=O)CN1CCOCC1 | nt | nt | nt | nt | nt | i
CCCC#Cc1cnc2c(c1)C(=O)N([C@H](C)CO)C[C@@H](C)[C@@H](CN(C)C(=O)Nc1ccc(OC)cc1)O2 | i | nt | nt | nt | nt | i
O=C(N[C@H]1CC[C@H](CCNC(=O)c2ccccc2F)O[C@H]1CO)c1cnccn1 | i | nt | nt | nt | nt | i
N#CC(C#N)=C1C=CC=CN1/C(=C\c1ccco1)C(=O)c1ccc(-c2ccccc2)cc1 | i | nt | 75 | i | i | nt
C[C@H]1CN([C@@H](C)CO)C(=O)c2cc(-c3cccc(C(=O)N(C)C)c3)cnc2O[C@H]1CN(C)C | i | nt | nt | nt | nt | i
CCOC(=O)c1cnc(-n2nc(C)cc2C)nc1N(CC)CC | nt | ? | i | nt | i | i
COc1cc(/C=C2\C(=O)ON=C2c2ccc(Cl)cc2)ccc1O | i | i | 87.1 | nt | nt | nt
CCn1c2ccccc2c2cc(NC(=O)CN(C)CC(=O)Nc3ccc(N4CCOCC4)cc3)ccc21 | i | i | 80 | i | i | nt
Cc1ccc(C(=O)COC(=O)CCC(=O)Nc2ccccc2Cl)cc1[N+](=O)[O-] | nt | i | i | i | i | i
CC(=O)N1CCc2cc(S(=O)(=O)N3CCc4ccccc4C3)ccc21 | nt | i | nt | i | i | i
COc1ccc(Br)cc1/C=N/NC(=O)c1cccnc1 | i | i | i | i | i | i
O=C(/C=C/c1cccc([N+](=O)[O-])c1)c1ccc([N+](=O)[O-])o1 | i | 86 | i | 125 | i | i
COc1cccc(N2C(=O)C3NN=C(C(=O)CN4C(=O)c5ccccc5C4=O)C3C2=O)c1 (centres undefined) | i | 52 | i | nt | nt | i
N=C1SCC(=O)N1c1ncc(Cc2cccc(Cl)c2)s1 | i | 84 | nt | i | i | i
Cc1nn(Cc2ccc(Cl)cc2)c(C)c1NC(=O)c1cc(-c2ccc3c(c2)OCO3)on1 | i | i | 83 | i | i | nt
COc1cccc(-c2nn(-c3ccccc3)cc2C(=O)Nc2nccs2)c1 | nt | 61.6 | i | i | i | i
O=[N+]([O-])c1ccc(O)c(/C=N/NC2=NS(=O)(=O)c3ccccc32)c1 | i | 59 | i | i | i | nt

Screens from PubChem BioAssay.
